Experimental data published in ChEMBL document CHEMBL4406821, “Novel dual inhibitors targeting CDK4 and VEGFR2 synergistically suppressed cancer progression and angiogenesis” (Eur J Med Chem, 2019).
Active and inactive are the calls of the source. The rule behind the calls is not given here.

Key:
MDA-MB-231 [1] = assay: Inhibition of colony formation in human MDA-MB-231 cells at 40 nM incubated for 5 days by crystal violet staining based light microscopy; type: functional, cell-based
Method in brief: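 4 × 10^3 cells per well were cultured with graded concentrations for 5 days. Cells were then fixed with 20% methanol, stained with 0.5% crystal violet and photographed by light microscopy.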

HeLa [2] = assay: Induction of apoptosis in human HeLa cells assessed as decrease in Bcl2 expression at 80 nM incubated for 48 hrs by Western blot analysis; type: functional, cell-based
Method in brief: (§1)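 Cells were treated for 48 h, washed three times with PBS, and lysed in RIPA buffer. Immunoblots used anti-Rb, anti-phospho-Rb, anti-Ki67 and anti-Bcl-2 (each 1:1000), with β-actin as loading control.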

[3] = biological target: Serine/threonine-protein kinase MRCK beta (Homo sapiens) (UniProt Q9Y5S2); assay: Inhibition of recombinant human MRCKbeta (1 to 473 residues) at 1 uM using KKRNRTLTV as substrate incubated for 40 mins in presence of [gamma-33P]-ATP by scintillation counting method relative to control
[4] = biological target: Serine/threonine-protein kinase NIM1 (Homo sapiens) (UniProt Q8IY84); assay: Inhibition of recombinant human full length NIM1 at 1 uM using KKKVSRSGLYRSPSMPENLNRPR as substrate incubated for 40 mins in presence of [gamma-33P]-ATP by scintillation counting method relative to control
[5] = biological target: Bone morphogenetic protein receptor type-2 (Homo sapiens) (UniProt Q13873); assay: Inhibition of recombinant human BMPR2 (172 to 734 residues) at 1 uM using myelin ba as substrate incubated for 120 mins in presence of [gamma-33P]-ATP by scintillation counting method relative to control
Method in brief: (§2)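 Kinase panel profiling at 1 μM performed by Eurofins KinaseProfiler; percent inhibition reported as mean of two independent experiments.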

[6] = biological target: Casein kinase II subunit alpha' (Homo sapiens) (UniProt P19784); assay: Inhibition of recombinant human full length CK2alpha2 at 1 uM using RRRDDDSDDD as substrate incubated for 40 mins in presence of [gamma-33P]-ATP by scintillation counting method relative to control
[7] = biological target: Serine/threonine-protein kinase Nek7 (Homo sapiens) (UniProt Q8TDX7); assay: Inhibition of recombinant human NEK7 (2 to end residues) at 1 uM using FLAKSFGSPNRAYKK as substrate incubated for 40 mins in presence of [gamma-33P]-ATP by scintillation counting method relative to control
[8] = biological target: Protein kinase C zeta type (Homo sapiens) (UniProt Q05513); assay: Inhibition of recombinant human PKCzeta (2 to end residues) at 1 uM using ERMRPRKRQGSVRRRV as substrate incubated for 40 mins in presence of [gamma-33P]-ATP by scintillation counting method relative to control
[9] = biological target: Fibroblast growth factor receptor 4 (Homo sapiens) (UniProt P22455); assay: Inhibition of recombinant human FGFR4 (442 to 755 residues) at 1 uM using poly(Glu, Tyr) 4:1 as substrate incubated for 40 mins in presence of [gamma-33P]-ATP by scintillation counting method relative to control
Method in brief: (§3)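 Tested at a single 1 uM in an outsourced commercial kinase-profiling panel, read as percent inhibition. Each value is the mean of two independent experiments.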

[10] = biological target: Serine/threonine-protein kinase mTOR (Homo sapiens) (UniProt P42345); assay: Inhibition of recombinant human full length mTOR at 1 uM using as peptide substrate incubated for 40 mins in presence of [gamma-33P]-ATP by scintillation counting method relative to control
Method in brief: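 Single-point inhibition at 1 uM measured in a commercial kinase profiling panel (KinaseProfiler); each value is the mean of two independent experiments.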

[11] = Toxicity in BALB/c mouse assessed as effect on blood parameter by measuring basophils content at 40 mg/kg, po administered once two days for 4 times by hematology analyzer; conditions: in vivo
[12] = biological target: Myosin-IIIb (Homo sapiens) (UniProt Q8WXR4); assay: Inhibition of recombinant human MYO3B (1 to 326 residues) at 1 uM using RLGRDKYKTLRQIRQ as substrate incubated for 40 mins in presence of [gamma-33P]-ATP by scintillation counting method relative to control
[13] = biological target: MAP kinase-interacting serine/threonine-protein kinase 2 (Homo sapiens) (UniProt Q9HBH9); assay: Inhibition of recombinant human full length MNK2 at 1 uM using myelin basic protein as substrate incubated for 40 mins in presence of [gamma-33P]-ATP by scintillation counting method relative to control
[14] = biological target: Serine/threonine-protein kinase VRK2 (Homo sapiens) (UniProt Q86Y07); assay: Inhibition of recombinant human VRK2 (1 to 336 residues) at 1 uM using casein as substrate incubated for 40 mins in presence of [gamma-33P]-ATP by scintillation counting method relative to control; method in brief: as §3
[15] = biological target: Ephrin type-A receptor 3 (Homo sapiens) (UniProt P29320); assay: Inhibition of recombinant human EPhA3 (578 to end residues) at 1 uM using poly(Glu, Tyr) 4:1 as substrate incubated for 40 mins in presence of [gamma-33P]-ATP by scintillation counting method relative to control
HeLa [16] = assay: Induction of cell cycle arrest in human HeLa cells assessed as decrease in accumulation in S phase at 40 to 80 nM incubated for 36 hrs by propidium iodide staining based flow cytometry; type: functional
Method in brief: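 Cells were treated with graded concentrations for 36 h, then fixed overnight in 70% ice-cold ethanol at 4°C and resuspended in PBS. Staining used 50 µg/ml PI plus 5 µg/ml RNase at 37°C for 30 min. DNA content was analysed by FACS to give G0/G1, S and G2/M fractions.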

MDA-MB-231 [17] = assay: Induction of apoptosis in human MDA-MB-231 cells assessed as decrease in Bcl2 expression at 20 to 40 nM incubated for 48 hrs by Western blot analysis; type: functional, cell-based; method in brief: as §1
[18] = biological target: Rhodopsin kinase GRK1 (Homo sapiens) (UniProt Q15835); assay: Inhibition of recombinant human full length GRK1 at 1 uM using KKKKERLLDDRHDSGLDSMKDEE as substrate incubated for 40 mins in presence of [gamma-33P]-ATP by scintillation counting method relative to control
[19] = tested on: Mast/stem cell growth factor receptor Kit (Homo sapiens), P10721 [D816H]; assay: Inhibition of recombinant human cKIT D816H mutant (544 to end residues) at 1 uM using GGMEDIYFEFMGG as substrate incubated for 40 mins in presence of [gamma-33P]-ATP by scintillation counting method relative to control; method in brief: as §3
[20] = biological target: cAMP-dependent protein kinase catalytic subunit PRKX (Homo sapiens) (UniProt P51817); assay: Inhibition of recombinant human full length PrKX at 1 uM using RRRLSFAEPG as substrate incubated for 40 mins in presence of [gamma-33P]-ATP by scintillation counting method relative to control
[21] = biological target: Myotonin-protein kinase (Homo sapiens) (UniProt Q09013); assay: Inhibition of recombinant human DMPK (1 to 549 residues) at 1 uM using KKSRGDYMTMQIG as substrate incubated for 40 mins in presence of [gamma-33P]-ATP by scintillation counting method relative to control; method in brief: as §2

Myosin-IIIb (Homo sapiens), sequence (Q8WXR4 whole entry, the tested form may be a part): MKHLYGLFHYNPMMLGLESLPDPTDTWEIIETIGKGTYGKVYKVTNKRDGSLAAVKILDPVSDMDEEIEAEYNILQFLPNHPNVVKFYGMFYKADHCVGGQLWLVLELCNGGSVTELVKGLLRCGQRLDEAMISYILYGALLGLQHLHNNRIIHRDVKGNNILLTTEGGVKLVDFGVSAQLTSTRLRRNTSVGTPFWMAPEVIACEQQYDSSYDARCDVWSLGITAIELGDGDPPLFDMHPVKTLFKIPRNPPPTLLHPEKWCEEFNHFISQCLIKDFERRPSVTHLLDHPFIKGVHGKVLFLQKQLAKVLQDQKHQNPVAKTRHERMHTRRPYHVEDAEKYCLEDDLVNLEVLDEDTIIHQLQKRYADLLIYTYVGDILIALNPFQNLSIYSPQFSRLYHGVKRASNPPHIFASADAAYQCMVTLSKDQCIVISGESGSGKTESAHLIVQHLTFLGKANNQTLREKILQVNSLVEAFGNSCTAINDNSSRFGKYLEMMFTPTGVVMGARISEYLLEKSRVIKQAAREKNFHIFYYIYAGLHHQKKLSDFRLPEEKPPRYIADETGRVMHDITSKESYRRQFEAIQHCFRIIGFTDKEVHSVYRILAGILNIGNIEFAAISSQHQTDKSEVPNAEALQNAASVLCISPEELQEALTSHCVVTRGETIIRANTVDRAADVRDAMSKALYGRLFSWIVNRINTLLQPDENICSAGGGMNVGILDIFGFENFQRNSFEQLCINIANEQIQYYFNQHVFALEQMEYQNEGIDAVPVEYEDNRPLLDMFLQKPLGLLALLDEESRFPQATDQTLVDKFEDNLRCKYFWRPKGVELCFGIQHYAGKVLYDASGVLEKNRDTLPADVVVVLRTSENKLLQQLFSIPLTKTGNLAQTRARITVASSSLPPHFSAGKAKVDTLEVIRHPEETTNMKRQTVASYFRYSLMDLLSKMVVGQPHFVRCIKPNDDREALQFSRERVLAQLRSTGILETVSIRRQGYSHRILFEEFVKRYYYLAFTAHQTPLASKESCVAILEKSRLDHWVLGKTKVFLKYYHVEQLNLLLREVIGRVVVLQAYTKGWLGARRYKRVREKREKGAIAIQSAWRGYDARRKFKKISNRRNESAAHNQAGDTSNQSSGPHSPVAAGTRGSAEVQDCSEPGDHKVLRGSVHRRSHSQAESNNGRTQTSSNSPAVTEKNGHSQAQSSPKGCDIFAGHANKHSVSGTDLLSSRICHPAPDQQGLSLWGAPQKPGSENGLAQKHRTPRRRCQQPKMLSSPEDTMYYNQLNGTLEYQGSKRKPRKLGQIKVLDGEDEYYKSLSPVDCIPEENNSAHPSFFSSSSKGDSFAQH
Mast/stem cell growth factor receptor Kit (Homo sapiens), P10721 [D816H], sequence (P10721 whole entry D816H): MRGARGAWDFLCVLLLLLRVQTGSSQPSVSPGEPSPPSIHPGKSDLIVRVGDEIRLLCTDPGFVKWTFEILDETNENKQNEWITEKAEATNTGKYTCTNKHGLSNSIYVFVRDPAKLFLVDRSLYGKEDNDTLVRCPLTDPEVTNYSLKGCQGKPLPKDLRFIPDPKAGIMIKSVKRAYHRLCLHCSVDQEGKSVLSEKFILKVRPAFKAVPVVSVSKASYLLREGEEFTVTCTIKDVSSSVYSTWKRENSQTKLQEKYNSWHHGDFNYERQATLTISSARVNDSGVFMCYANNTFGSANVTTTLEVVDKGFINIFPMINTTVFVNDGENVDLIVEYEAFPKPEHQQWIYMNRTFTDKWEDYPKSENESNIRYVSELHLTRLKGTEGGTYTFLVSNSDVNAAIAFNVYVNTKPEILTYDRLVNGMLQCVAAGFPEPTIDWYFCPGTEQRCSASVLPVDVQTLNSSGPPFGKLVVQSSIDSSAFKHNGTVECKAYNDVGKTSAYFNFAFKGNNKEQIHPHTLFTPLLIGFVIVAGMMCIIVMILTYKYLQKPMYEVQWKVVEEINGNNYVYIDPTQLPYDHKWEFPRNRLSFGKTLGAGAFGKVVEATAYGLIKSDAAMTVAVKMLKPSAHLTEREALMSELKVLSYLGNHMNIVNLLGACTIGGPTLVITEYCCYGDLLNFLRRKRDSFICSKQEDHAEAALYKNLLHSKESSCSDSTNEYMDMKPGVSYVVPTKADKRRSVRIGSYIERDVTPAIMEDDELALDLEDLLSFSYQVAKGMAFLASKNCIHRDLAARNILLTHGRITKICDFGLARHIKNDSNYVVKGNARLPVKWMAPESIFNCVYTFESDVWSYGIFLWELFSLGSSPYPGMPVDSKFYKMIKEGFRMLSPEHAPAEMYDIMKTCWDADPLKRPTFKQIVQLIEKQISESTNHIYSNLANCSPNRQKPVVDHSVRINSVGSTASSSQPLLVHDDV
Fibroblast growth factor receptor 4 (Homo sapiens), sequence (P22455 22-802 limits assumed): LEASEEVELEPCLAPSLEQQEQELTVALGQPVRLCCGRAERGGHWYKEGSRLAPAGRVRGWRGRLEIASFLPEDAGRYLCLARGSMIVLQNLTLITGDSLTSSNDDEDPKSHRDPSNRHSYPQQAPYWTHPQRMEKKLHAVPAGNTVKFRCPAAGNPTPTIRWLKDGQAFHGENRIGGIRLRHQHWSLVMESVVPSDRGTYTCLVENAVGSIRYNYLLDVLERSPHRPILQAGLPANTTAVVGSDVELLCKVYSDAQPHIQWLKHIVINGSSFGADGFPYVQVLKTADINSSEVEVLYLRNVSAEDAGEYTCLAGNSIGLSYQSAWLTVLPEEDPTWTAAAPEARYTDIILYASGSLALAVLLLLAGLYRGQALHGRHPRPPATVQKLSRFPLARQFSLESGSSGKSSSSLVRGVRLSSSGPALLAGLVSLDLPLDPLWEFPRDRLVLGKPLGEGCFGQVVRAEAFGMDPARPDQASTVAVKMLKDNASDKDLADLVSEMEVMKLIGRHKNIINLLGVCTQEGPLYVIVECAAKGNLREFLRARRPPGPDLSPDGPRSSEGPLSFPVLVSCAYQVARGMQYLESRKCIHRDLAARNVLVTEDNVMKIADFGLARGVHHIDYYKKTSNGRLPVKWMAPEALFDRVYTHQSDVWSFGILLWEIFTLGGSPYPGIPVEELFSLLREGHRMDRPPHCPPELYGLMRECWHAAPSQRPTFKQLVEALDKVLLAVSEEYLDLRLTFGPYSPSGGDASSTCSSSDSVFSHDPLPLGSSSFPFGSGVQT
Bone morphogenetic protein receptor type-2 (Homo sapiens), sequence (Q13873 whole entry, the tested form may be a part): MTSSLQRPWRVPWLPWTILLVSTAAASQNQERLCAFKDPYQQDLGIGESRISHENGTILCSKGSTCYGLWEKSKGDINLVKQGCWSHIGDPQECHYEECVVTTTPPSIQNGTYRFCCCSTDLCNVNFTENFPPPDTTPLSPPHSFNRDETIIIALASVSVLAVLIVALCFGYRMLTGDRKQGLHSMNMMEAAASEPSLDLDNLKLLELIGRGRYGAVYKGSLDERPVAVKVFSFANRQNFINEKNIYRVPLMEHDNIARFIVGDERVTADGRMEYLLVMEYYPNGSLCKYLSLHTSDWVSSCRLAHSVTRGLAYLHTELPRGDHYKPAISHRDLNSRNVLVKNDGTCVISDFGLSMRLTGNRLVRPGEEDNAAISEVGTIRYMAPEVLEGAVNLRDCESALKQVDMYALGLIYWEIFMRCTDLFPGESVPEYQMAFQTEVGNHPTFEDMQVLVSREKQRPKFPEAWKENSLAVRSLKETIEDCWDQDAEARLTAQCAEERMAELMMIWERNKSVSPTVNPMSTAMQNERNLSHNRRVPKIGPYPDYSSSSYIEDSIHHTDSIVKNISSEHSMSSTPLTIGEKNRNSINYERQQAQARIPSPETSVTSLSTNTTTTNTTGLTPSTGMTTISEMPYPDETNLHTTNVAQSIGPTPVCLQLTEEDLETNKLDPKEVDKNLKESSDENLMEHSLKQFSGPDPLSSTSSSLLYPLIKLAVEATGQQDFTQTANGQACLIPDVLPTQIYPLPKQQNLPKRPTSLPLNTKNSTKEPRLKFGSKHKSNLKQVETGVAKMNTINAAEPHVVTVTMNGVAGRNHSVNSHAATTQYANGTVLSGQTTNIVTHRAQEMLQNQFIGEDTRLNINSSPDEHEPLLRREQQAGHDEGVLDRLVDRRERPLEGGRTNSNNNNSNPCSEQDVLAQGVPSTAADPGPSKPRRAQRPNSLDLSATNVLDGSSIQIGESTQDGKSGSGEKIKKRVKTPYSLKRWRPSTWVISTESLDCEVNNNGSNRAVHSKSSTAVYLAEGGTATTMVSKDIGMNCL
MAP kinase-interacting serine/threonine-protein kinase 2 (Homo sapiens), sequence (Q9HBH9 whole entry, looked up, the tested form may be a part): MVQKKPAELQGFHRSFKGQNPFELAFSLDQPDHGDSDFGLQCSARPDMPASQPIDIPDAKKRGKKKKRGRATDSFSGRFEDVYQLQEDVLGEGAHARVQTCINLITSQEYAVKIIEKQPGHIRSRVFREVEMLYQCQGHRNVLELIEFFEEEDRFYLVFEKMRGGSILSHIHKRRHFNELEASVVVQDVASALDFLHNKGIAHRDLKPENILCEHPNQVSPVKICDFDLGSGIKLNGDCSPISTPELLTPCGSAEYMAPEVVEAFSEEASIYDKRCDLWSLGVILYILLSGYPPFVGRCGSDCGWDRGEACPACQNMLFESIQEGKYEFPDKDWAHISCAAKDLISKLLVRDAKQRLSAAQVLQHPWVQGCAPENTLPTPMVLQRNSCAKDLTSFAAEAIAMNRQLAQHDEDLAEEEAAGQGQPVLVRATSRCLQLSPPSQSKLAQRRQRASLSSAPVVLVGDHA
Serine/threonine-protein kinase NIM1 (Homo sapiens), sequence (Q8IY84 whole entry, the tested form may be a part): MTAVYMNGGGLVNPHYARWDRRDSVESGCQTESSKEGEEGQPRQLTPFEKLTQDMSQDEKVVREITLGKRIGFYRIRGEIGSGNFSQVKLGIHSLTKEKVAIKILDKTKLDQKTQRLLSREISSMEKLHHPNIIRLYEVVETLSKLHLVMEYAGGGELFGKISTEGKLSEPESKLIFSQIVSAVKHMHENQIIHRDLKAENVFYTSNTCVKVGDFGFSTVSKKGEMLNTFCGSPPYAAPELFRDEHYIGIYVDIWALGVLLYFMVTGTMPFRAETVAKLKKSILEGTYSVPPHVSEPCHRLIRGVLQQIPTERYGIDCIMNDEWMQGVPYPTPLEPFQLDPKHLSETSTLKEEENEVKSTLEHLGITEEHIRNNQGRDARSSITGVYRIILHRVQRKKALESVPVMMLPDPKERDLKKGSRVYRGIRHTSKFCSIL

For `COc1cc2nccc(Oc3ccc(NC(=O)C4(C(=O)Nc5ccc(F)cc5)CC4)cc3)c2cc1OC` [CABOZANTINIB], the inhibition (MDA-MB-231 [1]) was “Active” and the Activity (HeLa [2]) was “Active”.
`Cc1ccc(NC(=O)C2(C(=O)Nc3ccc(Nc4ncc(F)c(-c5cc(F)c6nc(C)n(C(C)C)c6c5)n4)cc3)CC2)cc1` gave an inhibition [3] of 7%, an inhibition [4] of 66% and an inhibition [5] of 78%. For the same molecule, the inhibition [6] was 72%, the inhibition [7] was 3% and the inhibition [8] was 4%. The inhibition [9] was 0%, the inhibition [10] was 0% and the Activity [11] was “Non-Toxic”. It also gave an inhibition [12] of 10%, an inhibition [13] of 10% and an inhibition [14] of 0%. The inhibition [15] was 23%, the Activity (HeLa [16]) was “Active” and the Activity (MDA-MB-231 [17]) was “Active”. For the same molecule, the inhibition [18] was 8%, the inhibition [19] was 76% and the inhibition [20] was 43%. For the same molecule, the inhibition [21] was 10%.
